Measured values from ChEMBL document CHEMBL4145462, “Nitrogen-containing ecdysteroid derivatives vs. multi-drug resistance in cancer: Preparation and antitumor activity of oximes, oxime ethers and a lactam” (Eur J Med Chem, 2018).

Tests used:
SiHa = test: Antiproliferative activity against human SiHa cells after 72 hrs by MTT assay; type: functional, cell-based
In short: (§1)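 Cells grown in MEM with 10% FCS, 1% non-essential amino acids and 1% penicillin-streptomycin. Seeded at 5000 cells/well, exposed to 0.1–30.0 µM compound for 72 h. MTT (5 mg/ml solution) was then added for 4 h, formazan dissolved in DMSO, and absorbance read at 545 nm. Cisplatin served as positive control. IC50 came from sigmoidal dose–response fits (log inhibitor vs normalized response, variable slope).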

MDA-MB-231 = test: Antiproliferative activity against human MDA-MB-231 cells after 72 hrs by MTT assay; type: functional, cell-based; conditions: MDA-MB-231, 72 h; in short: as §1
[1] = Cytotoxicity against mouse L5178 cells after 48 hrs by MTT assay; type: functional, cell-based; conditions: L5178, 48 h
In short: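 Parental mouse lymphoma L5178 and the MDR line made by pHa MDR1/A retrovirus transfection, selected with 60 µg/L colchicine. Grown in McCoy's 5A with horse serum at 37°C, 5% CO2. 5 x 10^4 cells/well, serial compound dilutions, 48 h. MTT added to 0.5 mg/mL final for 4 h, then 10% SDS in 0.01 M HCl overnight, OD read at 540 and 630 nm. IC50 taken as median cytotoxic activity (Dm) from control lanes of checkerboard plates, n=2.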

ABCB1 (P-glycoprotein) [2] = target: T1, ABCB1 (P-glycoprotein) (Homo sapiens, UniProt P08183); test: Inhibition of human ABCB1 expressed in mouse L5178 cells assessed as increase in rhodamine-123 accumulation at 2 uM after 10 mins by flow cytometric analysis relative to control; type: cell-based; conditions: mouse L5178 cells expressing human ABCB1, probe rhodamine-123
In short: (§2)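 Cells at 2 × 10^6/mL were preincubated 10 min with compound. Rhodamine 123 then added to 5.2 µM final, 20 min at 37 °C. Cells washed twice in PBS, resuspended and read by flow cytometry. Percent inhibition was scaled between MDR-cell accumulation (0%) and parental L5178 accumulation (100%). Controls: 100 nM tariquidar (positive) and 2% DMSO (negative).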

ABCB1 (P-glycoprotein) [3] = target: T1, ABCB1 (P-glycoprotein); test: Inhibition of human ABCB1 expressed in mouse L5178 cells assessed as increase in rhodamine-123 accumulation at 20 uM after 10 mins by flow cytometric analysis relative to control; type: cell-based; conditions: mouse L5178 cells expressing human ABCB1, probe rhodamine-123; in short: as §2
[4] = Synergistic cytotoxicity against mouse L5178 cells assessed as combination index at ED75 using 150:1 test compound to doxorubicin ratio after 48 hrs by MTT-based checkerboard microplate method; type: functional
In short: (§3)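 Checkerboard microplate combinations of compound with doxorubicin at constant molar ratios. 5 × 10^4 cells/well in McCoy's 5A, 48 h at 37°C, 5% CO2. MTT added to 0.5 mg/mL final for 4 h, SDS/HCl overnight, OD read at 540 and 630 nm. Combination indices derived per ratio for 50%, 75% and 90% growth inhibition by median-effect analysis.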

[5] = Synergistic cytotoxicity against mouse L5178 cells expressing human ABCB1 assessed as combination index at ED50 using 30:1 test compound to doxorubicin ratio after 48 hrs by MTT-based checkerboard microplate method; type: functional; in short: as §3
[6] = Synergistic cytotoxicity against mouse L5178 cells expressing human ABCB1 assessed as combination index at ED75 using 30:1 test compound to doxorubicin ratio after 48 hrs by MTT-based checkerboard microplate method; type: functional; in short: as §3
[7] = Synergistic cytotoxicity against mouse L5178 cells expressing human ABCB1 assessed as combination index at ED90 using 30:1 test compound to doxorubicin ratio after 48 hrs by MTT-based checkerboard microplate method; type: functional; in short: as §3
[8] = Synergistic cytotoxicity against mouse L5178 cells expressing human ABCB1 assessed as combination index at ED50 using 7.5:1 test compound to doxorubicin ratio after 48 hrs by MTT-based checkerboard microplate method; type: functional; in short: as §3
[9] = Synergistic cytotoxicity against mouse L5178 cells expressing human ABCB1 assessed as combination index at ED75 using 7.5:1 test compound to doxorubicin ratio after 48 hrs by MTT-based checkerboard microplate method; type: functional; in short: as §3
[10] = Synergistic cytotoxicity against mouse L5178 cells expressing human ABCB1 assessed as combination index at ED90 using 7.5:1 test compound to doxorubicin ratio after 48 hrs by MTT-based checkerboard microplate method; type: functional; in short: as §3
[11] = Synergistic cytotoxicity against mouse L5178 cells assessed as combination index at ED50 using 37.5:1 test compound to doxorubicin ratio after 48 hrs by MTT-based checkerboard microplate method; type: functional; in short: as §3
[12] = Synergistic cytotoxicity against mouse L5178 cells assessed as combination index at ED75 using 37.5:1 test compound to doxorubicin ratio after 48 hrs by MTT-based checkerboard microplate method; type: functional; in short: as §3
[13] = Synergistic cytotoxicity against mouse L5178 cells assessed as combination index at ED90 using 37.5:1 test compound to doxorubicin ratio after 48 hrs by MTT-based checkerboard microplate method; type: functional; in short: as §3
[14] = Synergistic cytotoxicity against mouse L5178 cells expressing human ABCB1 assessed as combination index at ED50 using 3.75:1 test compound to doxorubicin ratio after 48 hrs by MTT-based checkerboard microplate method; type: functional; in short: as §3
[15] = Synergistic cytotoxicity against mouse L5178 cells expressing human ABCB1 assessed as combination index at ED75 using 3.75:1 test compound to doxorubicin ratio after 48 hrs by MTT-based checkerboard microplate method; type: functional; in short: as §3
[16] = Synergistic cytotoxicity against mouse L5178 cells assessed as combination index at ED50 using 75:1 test compound to doxorubicin ratio after 48 hrs by MTT-based checkerboard microplate method; type: functional; in short: as §3
[17] = Synergistic cytotoxicity against mouse L5178 cells assessed as combination index at ED90 using 75:1 test compound to doxorubicin ratio after 48 hrs by MTT-based checkerboard microplate method; type: functional; in short: as §3
[18] = Synergistic cytotoxicity against mouse L5178 cells expressing human ABCB1 assessed as combination index at ED50 using 60:1 test compound to doxorubicin ratio after 48 hrs by MTT-based checkerboard microplate method; type: functional; in short: as §3
[19] = Synergistic cytotoxicity against mouse L5178 cells expressing human ABCB1 assessed as combination index at ED75 using 60:1 test compound to doxorubicin ratio after 48 hrs by MTT-based checkerboard microplate method; type: functional; in short: as §3
[20] = Synergistic cytotoxicity against mouse L5178 cells expressing human ABCB1 assessed as combination index at ED90 using 60:1 test compound to doxorubicin ratio after 48 hrs by MTT-based checkerboard microplate method; type: functional; in short: as §3
[21] = Synergistic cytotoxicity against mouse L5178 cells assessed as combination index at ED50 using 300:1 test compound to doxorubicin ratio after 48 hrs by MTT-based checkerboard microplate method; type: functional; in short: as §3
[22] = Synergistic cytotoxicity against mouse L5178 cells assessed as combination index at ED75 using 300:1 test compound to doxorubicin ratio after 48 hrs by MTT-based checkerboard microplate method; type: functional; in short: as §3
[23] = Synergistic cytotoxicity against mouse L5178 cells assessed as combination index at ED90 using 300:1 test compound to doxorubicin ratio after 48 hrs by MTT-based checkerboard microplate method; type: functional; in short: as §3
[24] = Synergistic cytotoxicity against mouse L5178 cells assessed as combination index at ED75 using 600:1 test compound to doxorubicin ratio after 48 hrs by MTT-based checkerboard microplate method; type: functional; in short: as §3
[25] = Synergistic cytotoxicity against mouse L5178 cells assessed as combination index at ED90 using 600:1 test compound to doxorubicin ratio after 48 hrs by MTT-based checkerboard microplate method; type: functional; in short: as §3

T1 sequence (P08183 whole entry): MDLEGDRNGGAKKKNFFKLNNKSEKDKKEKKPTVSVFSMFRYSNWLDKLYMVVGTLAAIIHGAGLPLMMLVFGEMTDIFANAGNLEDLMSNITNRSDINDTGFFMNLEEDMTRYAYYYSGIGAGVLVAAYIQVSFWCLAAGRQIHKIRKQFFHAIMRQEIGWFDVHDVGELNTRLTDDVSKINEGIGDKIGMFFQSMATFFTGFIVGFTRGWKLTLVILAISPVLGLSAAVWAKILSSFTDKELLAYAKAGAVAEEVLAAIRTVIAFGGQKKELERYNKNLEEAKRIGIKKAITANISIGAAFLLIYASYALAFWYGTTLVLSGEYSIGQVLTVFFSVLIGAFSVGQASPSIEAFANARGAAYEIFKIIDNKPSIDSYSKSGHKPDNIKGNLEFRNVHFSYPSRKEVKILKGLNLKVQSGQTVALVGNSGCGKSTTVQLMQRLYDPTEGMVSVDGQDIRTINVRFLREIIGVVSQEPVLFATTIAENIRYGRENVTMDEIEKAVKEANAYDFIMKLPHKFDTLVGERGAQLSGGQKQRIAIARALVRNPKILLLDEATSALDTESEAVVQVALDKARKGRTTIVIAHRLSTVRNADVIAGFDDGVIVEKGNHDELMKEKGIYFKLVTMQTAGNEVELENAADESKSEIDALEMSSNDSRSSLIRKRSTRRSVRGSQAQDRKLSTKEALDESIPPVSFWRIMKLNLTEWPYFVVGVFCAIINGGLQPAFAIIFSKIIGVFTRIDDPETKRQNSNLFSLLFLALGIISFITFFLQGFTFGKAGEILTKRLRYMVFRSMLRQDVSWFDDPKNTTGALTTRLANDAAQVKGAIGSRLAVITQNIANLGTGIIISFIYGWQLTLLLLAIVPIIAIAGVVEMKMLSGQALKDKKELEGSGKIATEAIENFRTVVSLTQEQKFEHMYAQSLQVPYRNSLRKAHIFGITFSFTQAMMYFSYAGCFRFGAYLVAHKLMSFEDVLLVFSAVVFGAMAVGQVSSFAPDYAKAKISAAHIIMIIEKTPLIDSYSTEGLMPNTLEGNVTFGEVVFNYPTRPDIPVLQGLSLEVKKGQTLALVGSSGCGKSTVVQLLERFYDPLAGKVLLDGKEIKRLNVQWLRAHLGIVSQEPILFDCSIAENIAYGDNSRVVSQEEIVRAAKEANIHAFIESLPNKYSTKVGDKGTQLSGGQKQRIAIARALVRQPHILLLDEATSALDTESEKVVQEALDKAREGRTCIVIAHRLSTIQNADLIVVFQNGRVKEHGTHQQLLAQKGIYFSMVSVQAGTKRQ

SMILES	IC50 (SiHa)	IC50 (MDA-MB-231)	IC50 [1]	inhibition at 10 min, 2 µM (ABCB1 (P-glycoprotein) [2])	inhibition at 10 min, 20 µM (ABCB1 (P-glycoprotein) [3])	CI [4]	CI [5]	CI [6]	CI [7]	CI [8]	CI [9]	CI [10]	CI [11]	CI [12]	CI [13]	CI [14]	CI [15]	CI [16]	CI [17]	CI [21]	other results
CC(C)(O)CC[C@H]1OC(C)(C)O[C@]1(C)[C@H]1CC=C2C3=C/C(=N\OC(C)(C)C)[C@@H]4C[C@H]5OC(C)(C)O[C@H]5C[C@]4(C)[C@H]3CC[C@@]21C	14.2 µM	16.9 µM	63.8 µM	67.5%	94%	0.85	0.36	0.38	0.41	0.27	0.24	0.23	1.16	0.85	0.64	0.31	0.26	1.31	0.83	0.77	CI [18]: 0.51; CI [19]: 0.57; CI [20]: 0.64; CI [22]: 0.87; CI [23]: 1.02; CI [24]: 0.89; CI [25]: 0.98
CCO/N=C1/C=C2[C@H](CC[C@]3(C)[C@@H]([C@@]4(C)OC(C)(C)O[C@@H]4CCC(C)(C)O)CC[C@@]23O)[C@@]2(C)C[C@@H]3OC(C)(C)O[C@@H]3C[C@@H]12	> 30 µM	25.1 µM	37.3 µM	19%	75%	0.67	0.23	0.23	0.26	0.19	0.16	0.17	0.63	0.52	0.45	0.27	0.16	0.58	0.58	0.8	CI [22]: 0.88; CI [23]: 0.98; CI [24]: 0.83; CI [25]: 0.94
CO/N=C1/C=C2C3=CC[C@H]([C@@]4(C)OC(C)(C)O[C@@H]4CCC(C)(C)O)[C@@]3(C)CC[C@@H]2[C@@]2(C)C[C@@H]3OC(C)(C)O[C@@H]3C[C@@H]12	> 30 µM	26 µM	46 µM	33.4%	106%	0.67	0.21	0.22	0.24	0.17	0.16	0.15	0.77	0.47	0.31	0.2	0.17	0.69	0.39	0.85	CI [18]: 0.33; CI [19]: 0.34; CI [20]: 0.36; CI [22]: 0.83; CI [23]: 0.87; CI [24]: 1.2; CI [25]: 1.3
CC(C)(O)CC[C@H]1OC(C)(C)O[C@]1(C)[C@H]1CC=C2C3=C/C(=N/OC(C)(C)C)[C@@H]4C[C@H]5OC(C)(C)O[C@H]5C[C@]4(C)[C@H]3CC[C@@]21C	8.14 µM	15.7 µM	63.2 µM	59%	78.8%	0.63	0.34	0.32	0.31	0.34	0.26	0.23	0.53	0.59	0.66	0.42	0.29	0.82	0.55	1.05	CI [18]: 0.47; CI [19]: 0.5; CI [20]: 0.53; CI [22]: 1.06; CI [23]: 1.07; CI [24]: 0.91; CI [25]: 0.94
C=CCO/N=C1/C=C2C3=CC[C@H]([C@@]4(C)OC(C)(C)O[C@@H]4CCC(C)(C)O)[C@@]3(C)CC[C@@H]2[C@@]2(C)C[C@@H]3OC(C)(C)O[C@@H]3C[C@@H]12	> 30 µM	29.4 µM	55.3 µM	61.1%	103%	0.63	0.32	0.32	0.34	0.22	0.17	0.15	0.46	0.47	0.47	0.25	0.15	0.58	0.44	0.73	CI [18]: 0.41; CI [19]: 0.39; CI [20]: 0.39; CI [22]: 0.88; CI [23]: 1.07; CI [24]: 0.99; CI [25]: 1.12
C=CCO/N=C1/C=C2[C@H](CC[C@]3(C)[C@@H]([C@@]4(C)OC(C)(C)O[C@@H]4CCC(C)(C)O)CC[C@@]23O)[C@@]2(C)C[C@@H]3OC(C)(C)O[C@@H]3C[C@@H]12	> 30 µM	26.9 µM	36.7 µM	24.2%	81.8%	0.99	0.21	0.22	0.25	0.2	0.19	0.19	1.08	1.11	1.2	0.23	0.19	0.7	1.03	0.93	CI [18]: 0.31; CI [19]: 0.32; CI [20]: 0.35; CI [22]: 1.18; CI [23]: 1.55
